Converted amounts (≈) assume the structure as drawn. The source made the active and inactive calls. No cut-off for these calls is given here.
Legend:
[1] = tested on: Respiratory syncytial virus; assay: Antiviral activity against RSV infected in human HeLa cells assessed as inhibition of virus-induced cytopathic effect after 3 days by MTS assay; type: functional, organism-based; conditions: 72 h
Method in brief: (§1)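 Confluent cell monolayers were infected with 100 CCID50 of virus and allowed 2 h adsorption at 37 °C. Virus was then removed and serial compound dilutions were added. Cultures were incubated at 37 °C for 3 days, until CPE was complete in the untreated virus control. EC50 was the concentration giving 50% inhibition of virus-induced CPE, by visual score or by MTS formazan cell viability.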

Coxsackievirus B4 [2] = assay: Antiviral activity against Coxsackie virus B4 infected in human HeLa cells assessed as inhibition of virus-induced cytopathic effect after 3 days by MTS assay; type: functional, organism-based; conditions: Enterovirus B, 72 h; method in brief: as §1
[3] = (§2) Cytotoxicity against human HeLa cells after 3 days by MTS assay; type: cell-based; conditions: HeLa cells
Method in brief: (§3)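 Uninfected HeLa cells were run in parallel with the antiviral assay and exposed to serial compound dilutions. CC50 is the 50% cytotoxic concentration from colorimetric formazan-based MTS cell viability.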

[4] = tested on: Vesicular stomatitis virus; assay: Antiviral activity against VSV infected in human HeLa cells assessed as inhibition of virus-induced cytopathic effect after 3 days by MTS assay; type: functional, organism-based; conditions: 72 h; method in brief: as §1
Staphylococcus aureus = assay: Antibacterial activity against Staphylococcus aureus after 24 hrs by serial dilution method; type: functional
Bacillus subtilis = assay: Antibacterial activity against Bacillus subtilis after 24 hrs by serial dilution method; type: functional
Escherichia coli = assay: Antibacterial activity against Escherichia coli after 24 hrs by serial dilution method; type: functional
Candida albicans = assay: Antifungal activity against Candida albicans after 48 hrs by serial dilution method; type: functional
Method in brief: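 Serial compound dilutions in Sabouraud dextrose broth (tube dilution), incubated 37 °C for 48 h. MIC was read as the lowest concentration with no growth.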

Aspergillus niger = assay: Antifungal activity against Aspergillus niger after 7 days by serial dilution method; type: functional
Feline coronavirus = assay: Antiviral activity against Feline caronavirus infected in […] cells assessed as inhibition of virus-induced cytopathic effect after 3 days by MTS assay; type: functional, organism-based; method in brief: as §1
Felid alphaherpesvirus 1 = assay: Antiviral activity against Feline herpesvirus 1 infected in […] cells assessed as inhibition of virus-induced cytopathic effect after 3 days by MTS assay; type: functional, organism-based; method in brief: as §1
Human alphaherpesvirus 1 [5] = assay: Antiviral activity against Herpes simplex virus 1 KOS infected in human HEL cells assessed as inhibition of virus-induced cytopathic effect after 3 days by MTS assay; type: functional, organism-based; method in brief: as §1
Human alphaherpesvirus 2 = assay: Antiviral activity against Herpes simplex virus 2 G infected in human HEL cells assessed as inhibition of virus-induced cytopathic effect after 3 days by MTS assay; type: functional, organism-based; conditions: strain G; method in brief: as §1
Vaccinia virus = assay: Antiviral activity against Vaccinia virus infected in human HEL cells assessed as inhibition of virus-induced cytopathic effect after 3 days by MTS assay; type: functional, organism-based; conditions: Orthopoxvirus vaccinia; method in brief: as §1
Human alphaherpesvirus 1 [6] = assay: Antiviral activity against acyclovir-resistant […] kinase-deficient HSV1 KOS infected in human HEL cells assessed as inhibition of virus-induced cytopathic effect after 3 days by MTS assay; type: functional, organism-based; method in brief: as §1
[7] = tested on: Vesicular stomatitis virus; assay: Antiviral activity against VSV infected in human HEL cells assessed as inhibition of virus-induced cytopathic effect after 3 days by MTS assay; type: functional, organism-based; method in brief: as §1
Influenza A virus [8] = assay: Antiviral activity against influenza A virus H1N1 infected in MDCK cells assessed as inhibition of virus-induced cytopathic effect after 3 days by MTS assay; type: functional, organism-based; method in brief: as §1
Influenza A virus [9] = assay: Antiviral activity against influenza A virus H3N2 infected in MDCK cells assessed as inhibition of virus-induced cytopathic effect after 3 days by MTS assay; type: functional, organism-based; method in brief: as §1
Influenza B virus = assay: Antiviral activity against influenza B virus infected in MDCK cells assessed as inhibition of virus-induced cytopathic effect after 3 days by MTS assay; type: functional, organism-based; method in brief: as §1
Human respirovirus 3 = assay: Antiviral activity against Parainfluenza 3 virus infected in african green monkey Vero cells assessed as inhibition of virus-induced cytopathic effect after 3 days by MTS assay; type: functional, organism-based; method in brief: as §1
[10] = tested on: Mammalian orthoreovirus 1; assay: Antiviral activity against Reovirus 1 infected in african green monkey Vero cells assessed as inhibition of virus-induced cytopathic effect after 3 days by MTS assay; type: functional, organism-based; method in brief: as §1
Sindbis virus = assay: Antiviral activity against Simbidis virus infected in african green monkey Vero cells assessed as inhibition of virus-induced cytopathic effect after 3 days by MTS assay; type: functional, organism-based; method in brief: as §1
Coxsackievirus B4 [11] = assay: Antiviral activity against Coxsackie virus B4 infected in african green monkey Vero cells assessed as inhibition of virus-induced cytopathic effect after 3 days by MTS assay; type: functional, organism-based; method in brief: as §1
Punta Toro virus = assay: Antiviral activity against Punta toro virus infected in african green monkey Vero cells assessed as inhibition of virus-induced cytopathic effect after 3 days by MTS assay; type: functional, organism-based; method in brief: as §1
HeLa = assay: as §2; type: cell-based; conditions: hela, 72 h; method in brief: as §3

SMILES	MBC (Staphylococcus aureus) [uM/ml]	MBC (Bacillus subtilis) [uM/ml]	MBC (Escherichia coli) [uM/ml]	MFC (Candida albicans) [uM/ml]	-logMIC (Aspergillus niger)	MFC (Aspergillus niger) [uM/ml]	inhibition (Feline coronavirus)	inhibition (Felid alphaherpesvirus 1)	inhibition (Human alphaherpesvirus 1 [5])	inhibition (Human alphaherpesvirus 2)	inhibition (Vaccinia virus)	inhibition (Human alphaherpesvirus 1 [6])	inhibition [7]	inhibition (Influenza A virus [8])	inhibition (Influenza A virus [9])	inhibition (Influenza B virus)	inhibition (Human respirovirus 3)	inhibition [10]	inhibition (Sindbis virus)	inhibition (Coxsackievirus B4 [11])	further results
Nc1ncnc2c1ncn2C[C@H](O)CO [(S)-DHPA]																					EC50 [1]: > 250 µM; EC50 (Coxsackievirus B4 [2]): > 250 µM; CC50 at 72 h [3]: > 250 µg/mL; MCC at 72 h [3]: > 250 µM; EC50 [4]: > 250 µM
C/C=C/C=C/C(=O)N/N=C/c1ccccc1Cl	>0.201	0.05	0.1	>0.201	1.5	>0.201	inactive	inactive	inactive	inactive	inactive	inactive	inactive	inactive	inactive	inactive	inactive	inactive	inactive	inactive	inhibition (Punta Toro virus): inactive
CCCCCCCCCCCCCCCCCC(=O)N/N=C/c1ccccc1	0.129	<0.129	0.064	<0.129	1.2	0.03	inactive	inactive	inactive	inactive	inactive	inactive	inactive	inactive	inactive	inactive	inactive	inactive	inactive	inactive	-logMIC (Bacillus subtilis): 1.49; -logMIC (Escherichia coli): 1.79; -logMIC (Candida albicans): 2.09; inhibition (Punta Toro virus): inactive
O=C(/C=C/c1ccccc1)N/N=C/c1ccccc1Cl	0.176	0.088	>0.176	>0.176	1.76	>0.176	inactive	inactive	inactive	inactive	inactive	inactive	inactive	inactive	inactive	inactive	inactive	inactive	inactive	inactive	inhibition (Punta Toro virus): inactive
CCCCCCCCCCCC(=O)N/N=C/c1ccccc1Cl	>0.148	0.148	0.009	>0.148	1.43	>0.148	inactive	inactive	inactive	inactive	inactive	inactive	inactive	inactive	inactive	inactive	inactive	inactive	inactive	inactive	-logMIC (Escherichia coli): 1.8; inhibition (Punta Toro virus): inactive
CCCCCCCCCCCCCCCC(=O)N/N=C/c1ccccc1	>0.139	0.139	>0.139	>0.139	0.86	>0.139	inactive	inactive	inactive	inactive	inactive	inactive	inactive	inactive	inactive	inactive	inactive	inactive	inactive	inactive	inhibition (Punta Toro virus): inactive
O=C(N/N=C/c1ccccc1)c1cc([N+](=O)[O-])cc([N+](=O)[O-])c1	>0.159	0.159	>0.159	0.159	1.7	0.079	inactive	inactive	inactive	inactive	inactive	inactive	inactive	inactive	inactive	inactive	inactive	inactive	inactive	inactive	inhibition (Punta Toro virus): inactive
NC(=O)c1ncn([C@@H]2O[C@H](CO)[C@@H](O)[C@H]2O)n1 [RIBAVIRIN]																					EC50 [1]: 6.6 µM; EC50 (Coxsackievirus B4 [2]): 73.1 µM; CC50 at 72 h [3]: > 250 µg/mL; MCC at 72 h [3]: > 250 µM; EC50 [4]: 17.2 µM
O=C(/C=C/c1ccccc1)N/N=C/c1ccccc1	>0.2	>0.2	0.05	>0.2	1.6	>0.2	inactive	inactive	inactive	inactive	inactive	inactive	inactive	inactive	inactive	inactive	inactive	inactive	inactive	inactive	inhibition (Punta Toro virus): inactive
Cc1ccc(C(=O)N/N=C/c2ccccc2Cl)cc1	0.045	0.183	0.045	>0.183	1.61	0.183	inactive	inactive	inactive	inactive	inactive	inactive	inactive	inactive	inactive	inactive	inactive	inactive	inactive	inactive	inhibition (Punta Toro virus): inactive
COc1cc(OC)cc(C(=O)N/N=C/c2ccccc2)c1	0.088	0.044	0.177	0.011	1.66	0.022	inactive	inactive	inactive	inactive	inactive	inactive	inactive	inactive	inactive	inactive	inactive	inactive	inactive	inactive	EC50 [1]: > 20 µg/mL; EC50 (Coxsackievirus B4 [2]): > 20 µg/mL; MCC at 72 h [3]: 100 µg/mL; CC50 (HeLa): 61.2 µg/mL (≈ 215 µM); EC50 [4]: 6.5 µg/mL; inhibition (Punta Toro virus): inactive
